ChEMBL document CHEMBL1150397, “Towards the first inhibitors of trihydroxynaphthalene reductase from Curvularia lunata: synthesis of artificial substrate, homology modelling and initial screening” (Bioorg Med Chem, 2008)
Activity calls are given as the source filed them. No cut-off for these calls is given here.

Tests used:
[1] = tested on: Curvularia lunata; assay: (§1) Inhibition of recombinant Curvularia lunata trihydroxynaphthalene reductase; conditions: for inhibition: concentration not given here
Method in brief: (§2)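 GST-fusion 3HNR from C. lunata expressed in E. coli BL21-AI, bound on glutathione-Sepharose, thrombin-cleaved, purity checked by SDS-PAGE. Initial rates of DDBO oxidation with NADP+ reduction followed at 340 nm (NADPH absorbance), 25 °C. Conditions: 0.2 µM enzyme, 100 µM DDBO, 500 µM coenzyme, 100 mM phosphate pH 7.0, 1% final DMF. Compounds screened at 100 µM; IC50 determined over 5–200 µM where screening inhibition exceeded 35%.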

[2] = as §1; method in brief: as §2

SMILES	Activity [1]	IC50 [2] [µM]	other results
CCc1cccc2c3c([nH]c12)C(CC)(CC(=O)O)OCC3 (configuration not stated) [ETODOLAC]	–	17	–
CCOc1ccc(NC(C)=O)cc1	inactive	–	–
O=C(O)Cc1ccccc1Nc1c(Cl)cccc1Cl [DICLOFENAC SODIUM]	–	108	–
CC(=O)Nc1ccc(O)cc1	inactive	–	–
COc1ccc2cc([C@H](C)C(=O)O)ccc2c1	–	–	inhibition [1]: 9%
Cc1ccc(-c2cc(C(F)(F)F)nn2-c2ccc(S(N)(=O)=O)cc2)cc1	–	–	inhibition [1]: 17%

Now from value to compound, other results behind:

Activity [1]	IC50 [2] [µM]	SMILES	other results
inactive	–	CC(C(=O)O)c1cccc(C(=O)c2ccccc2)c1 (configuration not stated)	–
–	167	CCOC(=O)c1cc(=O)c2cc(C)cc([N+](=O)[O-])c2o1	–
–	120	CCOC(=O)c1cc(=O)c2cc(C)ccc2o1	–
–	111	COc1ccc2cc(CCC(C)=O)ccc2c1 [NABUMETONE]	–
–	66	O=C1CC(=O)c2ccccc21	–
inactive	–	CC(C)Cc1ccc(C(C)C(=O)O)cc1 (configuration not stated)	–
